Drawing on ChEMBL document CHEMBL4393700, “Novel resveratrol-based flavonol derivatives: Synthesis and anti-inflammatory activity in vitro and in vivo” (Eur J Med Chem, 2019), this text covers inhibition, Activity and IC50 for eight compounds.

In data set [1] the test system is RAW264.7. The data set can be described thus: Antiinflammatory activity in mouse RAW264.7 cells assessed as inhibition of LPS-induced NO production at 10 uM pretreated for 1 hr followed by LPS stimulation and measured after 24 hrs by Griess reagent based assay. The class given is functional, cell-based. The gist of the method:
(§1)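 RAW264.7 in DMEM/10% FBS with penicillin-streptomycin, 37 °C, 5% CO2; seeded 6×10^4 cells/well, grown 24 h, pretreated 1 h with test agent (10 µM screen; 10, 5, 2.5, 1.25, 0.625 µM for concentration series), then LPS 0.5 µg/mL for 24 h. Supernatant nitrite measured with Griess reagent.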
A general note: The Griess reaction detects nitrite, a stable product of nitric oxide.

In data set [2] the test system is RAW264.7. In words: Antiinflammatory activity in mouse RAW264.7 cells assessed as reduction in LPS-induced IL-6 production pretreated for 1 hr followed by LPS stimulation and measured after 24 hrs by ELISA. The class given is functional, cell-based. The gist of the method: (§2)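 RAW264.7 seeded 6×10^4 cells/well, cultured 24 h; 1 h pretreatment at 10, 5, 2.5, 1.25 or 0.625 µM, then LPS 0.5 µg/mL for 24 h. IL-6 and TNF-α in conditioned medium quantified by ELISA.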
On the technique in general: An ELISA detects its analyte on a solid surface through an enzyme-linked reagent.

Data set [3] concerns RAW264.7. In words: Antiinflammatory activity in mouse RAW264.7 cells assessed as reduction in LPS-induced NO production pretreated for 1 hr followed by LPS stimulation and measured after 24 hrs by Griess reagent based assay. The class given is functional, cell-based. The gist of the method:
as §1

Data set [4] concerns RAW264.7. In words: Antiinflammatory activity in mouse RAW264.7 cells assessed as reduction in LPS-induced TNF alpha production pretreated for 1 hr followed by LPS stimulation and measured after 24 hrs by ELISA. The class given is functional, cell-based. The gist of the method:
as §2

The test system of data set [5] is RAW264.7. The data set can be described thus: Cytotoxicity against LPS-stimulated mouse RAW264.7 cells at 20 uM pretreated for 1 hr followed by LPS stimulation and measured after 24 hrs by MTT assay. The conditions noted are these: raw264.7, 24 h.

Each structure is given as a SMILES string. pIC50: −log10 of the molar value. Activity calls are given as the source filed them. The rule behind the calls is not given here.

Consider `Cc1ccc(-c2cc(C(F)(F)F)nn2-c2ccc(S(N)(=O)=O)cc2)cc1`, for which the inhibition entry in data set [1] is “Active”.
For `COc1ccc(/C=C/c2cc(OC)cc(OC)c2-c2oc3ccc(Cl)cc3c(=O)c2O)cc1`, the Activity entry in data set [2], in data set [3] and in data set [4] was “Dose-dependent effect” each time. The negative-log IC50 (pIC50) (usually the IC50 on a negative log10 scale, so that one unit is a factor of ten) in data set [2] is 5.30; in data set [3], 5.32; in data set [4], 5.13. Also, the inhibition entry in data set [1] was “Active”.
As to `CCOc1ccc(/C=C/c2cc(OC)cc(OC)c2-c2cc(=O)c3cc(OC)ccc3o2)cc1`, the Activity entry in data set [5] is “Non-Toxic”.
Still for that read-out and setting: for `COc1ccc(/C=C/c2cc(OC)cc(OC)c2-c2cc(=O)c3cc(OC)c(OC)cc3o2)cc1` the value was “Non-Toxic”.
As for `COc1ccc(/C=C/c2cc(OC)cc(OC)c2-c2cc(=O)c3cc(F)ccc3o2)cc1`, in data set [1], the inhibition result was “Active”.
`COc1cc(/C=C/c2ccc(OCc3ccccc3)cc2)c(-c2cc(=O)c3cc(OC)ccc3o2)c(OC)c1`: the Activity result in data set [5] was “Non-Toxic”.
With `COc1ccc(/C=C/c2cc(OC)cc(OC)c2-c2oc3ccc(OC)cc3c(=O)c2O)cc1`, the Activity result in data set [2], in data set [3] and in data set [4] was “Dose-dependent effect” throughout. The values for the pIC50 in data set [2], in data set [3] and in data set [4] were 5.63, 5.75 and 5.30, respectively. The inhibition result in data set [1] is “Active”.
Turning to `COc1cc(/C=C/c2ccc(OCc3ccccc3)cc2)c(-c2cc(=O)c3cc(Br)ccc3o2)c(OC)c1`, in data set [5], the Activity result is “Non-Toxic”.
